Drawing on ChEMBL document CHEMBL4811300, “Design, synthesis, and biological evaluation of novel bifunctional thyrointegrin antagonists for neuroblastoma” (Bioorg Med Chem, 2021), this text covers Activity and Drug uptake for three compounds.

Data set [1] deals with SK-N-FI. In words: Antitumor activity against human SK-N-FI cells xenografted in Ncr nude mouse assessed as reduction of tumor weight at 3 mg/kg, sc dosed daily up to 20 days relative to control. As to conditions: time day <=20; call rule not given here. Type of data set: functional. Set-up: scale not given: the % may be the effect or the level left. The method, boiled down: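 SK-N-F1 xenografts: 2 million cells per implant, 4 mice per group, with treatment starting once tumors reached 500 mm³. Dosing was 3 mg/kg s.c. once daily for 20 days (the methods say 21) against PBS vehicle control. Animals were sacrificed at study end, and tumors were excised and weighed.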

The subject of data set [2] is SK-N-FI. Briefly: Antitumor activity against human SK-N-FI cells xenografted in Ncr nude mouse assessed as increase in necrotic cells in tumor at 3 mg/kg, sc dosed daily up to 20 days by H and E staining based light microscopic analysis relative to control. Type of data set: functional. As to conditions: time day <=20. The method, boiled down: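 SK-N-F1 cells (2 million per implant) were grown in mice (4 per group) until tumors reached 500 mm³. Mice were then dosed at 3 mg/kg s.c. once daily for 20 days against PBS vehicle; the methods section states 21 days. Harvested tumors were fixed in 10% formalin for at least 48 h, paraffin-embedded, sectioned and H&E stained. Necrosis, fibrosis and debris area was scored microscopically at 4X, 10X and 40X.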
In general terms: A xenograft is tissue or cells of one species grown in another, often human tumour cells in immunodeficient mice.

Data set [3] is described as follows: Drug uptake in human SK-N-F1 cells at 10 uM measured upto 60 mins by LC-MS/MS analysis. It is filed as ADME, cell-based. Particulars: sk-n-fi, 1 h. The method, boiled down:
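SK-N-F1 cells (~1M) were exposed to compound at 10 uM per the figure legend; the methods text gives 1 µM. Incubation lasted 15, 30 and 60 min. Cells were washed with PBS, pelleted at 5,000g for 10 min, homogenized in acetonitrile and extracted. The residue was reconstituted in acetonitrile/water 80/20. Quantification was by LC-MS/MS (positive ESI MRM) against 1–1000 ng/mL standards.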

On to `N=C(N)NCc1ccc(OCCOCCOCCOCCOCCOCCOCCOCCN2CCN(CCCOc3c(I)cc(Oc4c(I)cc(CC(=O)O)cc4I)cc3I)CC2)cc1`, for which the Activity in data set [1] is on record as 90%; in data set [2] it was 98%.
Regarding `CC(C)(C)OC(=O)NCc1ccc(OCCOCCOCCOCCOCCOCCOCCn2cc(COc3c(I)cc(Oc4c(I)cc(CC(=O)O)cc4I)cc3I)nn2)cc1`, the Drug uptake result in data set [3] is recorded as “Active”.
`N=C(N)NCc1cccc(I)c1` [IOBENGUANE]: the Drug uptake entry in data set [3] was “Active”.
